DNMT1 inh: human DNMT1 methyltransferase inhibitors, primary screen, biochemical, molecular beacon, fluorescence, HinP1I cleavage, uHTS | DNA (cytosine-5)-methyltransferase 1 (Homo sapiens), P26358 | inhibition (reported as % activation of signal), % at 10 µM | 360,000 compounds, 0.83% hits; in the data active means inhibition above about 50%
Scp-1 inhibitor: Scp-1 phosphatase inhibitors, primary screen, biochemical, colorimetric, uHTS; Recombinant Scp1, phosphopeptide, malachite green phosphate absorbance; Carboxy-terminal domain RNA polymerase II polypeptide A small phosphatase 1 (Homo …; 340,000 compounds, 0.88% hits; inhibition, % at 20 µM;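 active means inhibition above about 50% at 20 µM, limit read from the data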
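Assay system: SCP-1 catalytic fragment, aa 76-261 | Buffer or medium: Tris acetate buffer pH 5.5 with MgCl2 and Tween-20 | Compound: One concentration, 20 µM, with 1.0% DMSO | Also added: Phospho 17-mer peptide substrate | Signal: Absorbance at 630 nm | Incubation: 45 min enzyme reaction at room temperature | Measure: % inhibition of SCP-1 phosphate liberation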
LMPTP block: LMPTP phosphatase inhibitors, primary screen, biochemical, fluorescence intensity, uHTS; 360,000 compounds, 0.22% hits; inhibition, % at 20 µM; AID 651560, 2012; recombinant LMPTP-A, OMFP fluorogenic substrate;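 active means compounds that cut the enzyme signal by at least half of the control window in the single-dose screen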
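Test system: LMPTP-A phosphatase enzyme; input: 0.625 nM LMPTP-A final; reagent: OMFP substrate, 400 µM final; compound dosing: 20 µM single dose, 3% DMSO; incubation: 50 min dark incubation at room temperature; measured by: endpoint fluorescence intensity from OMFP dephosphorylation; measure: % inhibition relative to no-enzyme and uninhibited control wells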
STEP inh: STEP phosphatase inhibitors, primary screen, biochemical, fluorescence intensity, uHTS | Tyrosine-protein phosphatase non-receptor type 5 (Homo sapiens), P54829 | recombinant STEP, OMFP fluorogenic substrate | inhibition, % at 20 µM | 360,000 compounds, 0.25% hits;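 active means inhibition at 20 µM, scaled per plate between control wells, above about 37%, limit read from the data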
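Measure: Control-normalized % inhibition with plate pattern correction | Test system: STEP phosphatase, cell-free reaction | Medium: pH 6.0 Bis-Tris with DTT and Tween 20 | Technique: Fluorescence, 480/540 nm | Times: Reaction 20 min, ambient temperature | Doses: Single compound dose of 20 µM, 1% DMSO final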
SUMO1-SIM PPI: modulators of SUMO1 protein-protein interactions, primary screen, biochemical, uHTS; SUMO1 binding to a labelled peptide, TR-FRET, 1 h; inhibition, % at 20 µM; 360,000 compounds, 0.33% hits; AID 602429, 2012; in the data active means inhibition above about 37%
Rpn11 inh: Rpn11 (PSMD14) deubiquitinase inhibitors, primary screen, biochemical, fluorescence polarization, uHTS; 26S proteasome non-ATPase regulatory subunit 14 (Homo sapiens), O00487; inhibition, % at 20 µM; AID 588493, 2011; 360,000 compounds, 0.59% hits; human 26S proteasome, Ub4-pepOG fluorescence polarization; 20S core pre-blocked with epoxomicin;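 active means inhibition at 20 µM, scaled to each plate's controls, above about 33%, limit read from the data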
Rpn11 inh conf: Rpn11 (PSMD14) deubiquitinase inhibitors, confirmation, biochemical, fluorescence polarization, single concentration; inhibition, % at 20 µM; 1,900 compounds, 29% hits; AID 602318, 2012; shares compounds with Rpn11 inh; purified human 26S proteasome, Ub4-pepOG fluorescence polarization; proteasome pretreated with epoxomicin
MMP-2 inh: MMP-2 enzyme inhibition, confirmation, counter-screen for RPN11 inhibitor project, biochemical, fluorescence, single concentration. shares compounds with Rpn11 inh. inhibition, % at 20 µM. 1,900 compounds, 4% hits. recombinant MMP-2, FRET peptide cleavage fluorescence;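 further: human MMP-2 activated beforehand with APMA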
Thrombin inh: bovine thrombin protease inhibition, confirmation, counter-screen for Rpn11 inhibitor project, biochemical, fluorescence polarization, single concentration; AID 602333, 2012; 1,900 compounds, 13% hits; shares compounds with Rpn11 inh; bovine thrombin cleavage of Ub4-pepOG; inhibition, % at 20 µM;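 active means mean inhibition at least 40% at 20 µM, or signal 3 deviations below plate average, so some actives read negative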
Target sequence (P00735 whole entry, looked up): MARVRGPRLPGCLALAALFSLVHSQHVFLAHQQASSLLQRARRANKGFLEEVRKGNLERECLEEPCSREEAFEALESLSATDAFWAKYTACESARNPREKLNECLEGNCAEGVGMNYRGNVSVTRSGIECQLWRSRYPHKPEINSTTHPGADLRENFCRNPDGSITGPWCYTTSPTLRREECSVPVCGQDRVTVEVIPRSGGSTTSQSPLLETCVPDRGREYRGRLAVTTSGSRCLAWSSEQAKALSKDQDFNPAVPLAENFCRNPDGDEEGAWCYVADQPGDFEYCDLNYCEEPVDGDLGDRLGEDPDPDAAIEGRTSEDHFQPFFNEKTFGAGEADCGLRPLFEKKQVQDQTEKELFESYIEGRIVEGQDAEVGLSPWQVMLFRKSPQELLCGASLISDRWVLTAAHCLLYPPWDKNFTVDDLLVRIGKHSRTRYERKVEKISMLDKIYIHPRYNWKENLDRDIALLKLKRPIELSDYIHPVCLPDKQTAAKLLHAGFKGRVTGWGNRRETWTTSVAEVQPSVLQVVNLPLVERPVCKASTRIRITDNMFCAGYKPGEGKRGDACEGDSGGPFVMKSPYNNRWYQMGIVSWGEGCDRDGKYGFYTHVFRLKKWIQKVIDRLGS
A number is an active result; . = inactive; / = no result shown; + = active, no number. Shown are actives, neighbours in structure and some others; about 2.3% of the full set was active somewhere. Unless noted, no stated cut-off is given here; in the data, active means inhibition above about 40%; inactive means the rest.

SMILES	DNMT1 inh	Scp-1 inhibitor	LMPTP block	STEP inh	SUMO1-SIM PPI	Rpn11 inh	Rpn11 inh conf	MMP-2 inh	Thrombin inh
O=C(CCc1nc2ccccc2c(=O)[nH]1)NNC(=O)c1ccc(Cl)cc1	.	.	.	.	.	.	/	/	/
CC1=C(C(=O)c2ccccc2)C(c2ccc(N3CCOCC3)cc2)NC(=O)N1 (stereo unspecified)	.	.	.	.	.	74.5	50.6	.	41.0
COc1ccc(-c2cc(C(=O)Nc3nc4c(C)cccc4s3)c3ccccc3n2)cc1OC	.	.	.	.	.	.	/	/	/
O=C(COC(=O)CCNS(=O)(=O)c1ccc(Cl)cc1)Nc1ccccc1OC(F)F	.	.	.	.	.	89.2	.	.	.
CC(=O)OCC1OC(n2c(-c3ccc(Cl)cc3)ccc(C#N)c2=S)C(OC(C)=O)C(OC(C)=O)C1OC(C)=O (stereo unspecified)	.	.	.	.	.	43.5	.	.	.
COc1ccc(N=Nc2nc(-c3ccccc3)c(-c3ccccc3)[nH]2)cc1	.	.	.	.	.	39.4	.	.	.
O=[N+]([O-])c1ccc(N/N=C/c2sc(N3CCOCC3)nc2-c2ccccc2)c(S(=O)(=O)Nc2ccccc2Cl)c1	.	.	.	.	.	69.0	54.8	.	46.0
CCc1nc2c(OCc3cc(Cl)cc(Cl)c3)cccn2c1N(C)C(=O)c1ccc(OC)cc1	.	/	.	.	.	.	/	/	/
C#CCOCCOCCOCCNc1nc(N2CCN(C(=O)CCCCCCCCCCNC(=O)[C@H](CCCCN)n3cc(C[C@@H](C)CC)nn3)CC2)nc(N2CCN(C(=O)CCCCCCCCCCNC(=O)[C@H](CCCCN)n3cc(C[C@@H](C)CC)nn3)CC2)n1	.	53.0	.	.	66.6	87.4	44.6	.	.
COc1ccc2c(c1)C(=NNc1ccc(C(=O)O)cc1)c1cc(OC)ccc1-2	.	.	.	.	.	.	/	/	/
CCOc1ccc(C2C(C(=O)c3ccc(C)o3)=C(O)C(=O)N2c2nc(C)c(C(=O)OC)s2)cc1 (stereo unspecified)	.	.	.	.	.	42	.	.	.
COc1ccc(N(CC(=O)NCc2ccc3c(c2)OCO3)S(=O)(=O)c2ccccc2[N+](=O)[O-])c(OC)c1	.	.	.	.	.	56.0	.	.	.
O=c1[nH]c2ccccc2nc1NCCN1CCOCC1	.	.	.	.	.	43.0	.	.	.
O=S(=O)(c1ccc(S(=O)(=O)N(Cc2ccccc2)Cc2ccco2)cc1)N1CCCC1	.	.	.	.	.	.	/	/	/
CCC(CC)c1nnc(NC(=O)COc2ccc3c(C)cc(=O)oc3c2)s1	.	.	.	.	.	.	/	/	/
O=C(O)c1ccc(NC(=O)c2ccco2)c(NC(=O)c2ccco2)c1	.	.	.	.	.	.	/	/	/
COc1cc(/C=c2\sc3n(c2=O)C(c2ccccc2)C(c2ccccc2)=NN=3)ccc1O (stereo unspecified)	.	.	.	.	.	43	.	.	.
CCOc1cc(S(=O)(=O)NCc2ccncc2)ccc1Cl	.	.	.	.	.	.	/	/	/
COc1ccc(S(=O)(=O)N2CCN(C(=O)c3ccc4ccccc4n3)CC2)cc1	.	.	.	.	.	.	/	/	/
O=C(CCn1c(=S)[nH]c2ccccc2c1=O)Nc1cccc(Cl)c1	.	.	.	.	.	.	/	/	/
O=C(O)CCc1ccc(-c2ccccc2)n1CC1CCCO1 (stereo unspecified)	.	.	.	.	.	55.1	.	.	.
O=C1C2C3C=CC(C3)C2C(=O)N1Nc1c(Cl)cc(Cl)cc1Cl (stereo unspecified)	.	.	.	.	.	.	/	/	/
CC(=O)C1CCC2C3CCC4=CC(=O)C=CC4(C)C3C(=O)CC12C (stereo unspecified)	.	.	.	.	.	.	/	/	/
Cc1cc(N2CCCC2)ccc1/C=N/n1cnnc1	.	.	.	.	.	47.1	.	.	.
COc1ccc(Cc2c(-c3ccc(C)cc3)nc3ccc(Cl)cn23)c(C)c1	.	/	.	.	.	44.2	51.6	.	.
SMILES	DNMT1 inh	Scp-1 inhibitor	LMPTP block	STEP inh	SUMO1-SIM PPI	Rpn11 inh	Rpn11 inh conf	MMP-2 inh	Thrombin inh
Cc1cc(Br)ccc1NC(=O)CN(C)C(=O)c1cc([N+](=O)[O-])ccc1N1CCOCC1	.	.	.	.	.	.	/	/	/
Oc1[nH]c2ccccc2c1N=Nc1nc2ccccc2s1	.	.	.	.	.	38.7	.	.	.
FC(F)Oc1ccc(NC(=S)NNc2ccnc3cc(Cl)ccc23)cc1	.	.	.	.	.	50	84	.	+
COc1ccc(Cn2nnnc2C(c2cccs2)N2CCN(c3ccc([N+](=O)[O-])cc3)CC2)cc1 (stereo unspecified)	.	.	.	.	.	89	.	.	.
O=C(O)c1ccc2c(c1)SC1=NS(=O)(=O)CCN12	.	.	.	.	.	.	/	/	/
Cc1cc(/C=C2\SC(=S)NC2=O)c(C)[nH]1	.	.	.	.	.	83.9	44.6	.	.
Cc1noc(C)c1C(=O)OCC(=O)Nc1cccc(F)c1	.	/	.	.	.	.	/	/	/
CSc1nc2ccc3nc(NC(=O)c4cccs4)sc3c2s1	.	.	.	.	44	47	.	.	.
